Data as given in ChEMBL document CHEMBL1759888, “Biological evaluation of polyhalo 1,3-diazaheterocycle fused isoquinolin-1(2H)-imine derivatives” (Eur J Med Chem, 2011).
In brackets after ≈: the same amount, converted by molar mass.

Legend:
[1] = test system: A-431; assay: Anticancer activity against human A431 cells after 72 hrs by MTT assay; conditions: A-431, 72 h
[2] = test system: K562; assay: Anticancer activity against human K562 cells after 48 hrs by MTT assay; conditions: K562, 48 h
[3] = test system: H22; assay: Antitumor activity against mouse H22 cells xenografted in Kunming mouse assessed as tumor growth inhibition rate at 30 mg/kg, po administered for 10 days relative to control; format: functional; conditions: H22, 240 h
Summary of the method: (§1)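 Tumour cells taken in exponential growth and inoculated subcutaneously into the right flank axilla. Mice randomised, 10 per group. Compound in 0.5% CMC-Na given intragastrically daily for 10 days. Solvent control got an equal volume of vehicle; positive control got cyclophosphamide 20 mg/kg i.p. in saline. Tumours weighed at sacrifice; inhibition rate calculated against solvent control.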

[4] = test system: HL-60; assay: Anticancer activity against human HL60 cells after 48 hrs by MTT assay; conditions: HL-60, 48 h
[5] = test system: CCRF S-180; assay: Antitumor activity against mouse S180 cells xenografted in Kunming mouse assessed as tumor growth inhibition rate at 90 mg/kg, po administered for 10 days relative to control; format: functional; conditions: CCRF S-180, 240 h
Summary of the method: as §1

[6] = test system: Mus musculus; assay: Toxicity in Kunming mouse assessed as mouse mortality at 4500 mg/kg, po administered in 24 hr duration measured after 7 days; format: organism-based; design: dose 4500 mg/kg, route oral; conditions: in vivo, 168 h
Summary of the method: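 Acute toxicity test in Kunming mice (18–22 g), each group treated with one compound. The compound was given orally within 24 h, and mice were then monitored continuously for up to 7 days for abnormal behaviour or death.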

[7] = test system: CCRF S-180; assay: Antitumor activity against mouse S180 cells xenografted in po dosed Kunming mouse assessed as tumor tumor growth inhibition rate administered for 10 days relative to control; format: functional, organism-based
Summary of the method: as §1

[8] = test system: CCRF S-180; assay: Antitumor activity against mouse S180 cells xenografted in Kunming mouse assessed as tumor growth inhibition rate at 30 mg/kg, po administered for 10 days relative to control; format: functional; conditions: CCRF S-180, 240 h
Summary of the method: as §1

[9] = test system: CCRF S-180; assay: Antitumor activity against mouse S180 cells xenografted in Kunming mouse assessed as tumor tumor growth inhibition rate at 10 mg/kg, po administered for 10 days relative to control; format: functional; conditions: CCRF S-180, 240 h
Summary of the method: as §1

[10] = test system: HepG2; assay: Anticancer activity against human HepG2 cells after 72 hrs by MTT assay; conditions: HepG2, 72 h
[11] = test system: SK-OV-3; assay: Anticancer activity against human SKOV3 cells after 72 hrs by MTT assay; conditions: SK-OV-3, 72 h
[12] = test system: H22; assay: Antitumor activity against mouse H22 cells xenografted in Kunming mouse assessed as tumor growth inhibition rate at 10 mg/kg, po administered for 10 days relative to control; format: functional; conditions: H22, 240 h
Summary of the method: as §1

[13] = Lipophilicity, log P of the compound; format: physicochemical; conditions: octanol/water

CCOC(=O)c1c2n(c(=N)c3c(F)c(C#N)c(F)c(F)c13)CCN2
IC50 [1]: 3.4 µg/mL (≈ 10.1 µM) | IC50 [2]: 0.0005 µg/mL (≈ 0.00149 µM) | inhibition in vivo at 30 mg/kg [3]: 27.5% | IC50 [4]: 0.02 µg/mL (≈ 0.0595 µM) | inhibition in vivo at 90 mg/kg [5]: 26.6% | Activity [6]: Toxic | inhibition [7]: Dose-dependent effect | inhibition in vivo at 30 mg/kg [8]: 54.2% | inhibition in vivo at 10 mg/kg [9]: 39.2% | IC50 [10]: 0.4 µg/mL (≈ 1.19 µM) | IC50 [11]: 0.04 µg/mL (≈ 0.119 µM) | inhibition in vivo at 10 mg/kg [12]: 11.4% | logP [13]: 2.04
